Compound activity as filed in PubChem BioAssay.
Only some compounds are listed: those with a hit (about 2% of all), similar ones and a draw of the others.
ARNT TACC3 PPI = ARNT/TACC3 interaction disruption | AlphaScreen His-ARNT PAS-B/GST-TACC3 binding, luminescence; TACC3 fragment carries E629A point mutation | inhibition, % at 9.99 µM | 390,000 tested, 0.66% active | AID 623870;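 active = mean inhibition of replicates at least 50% and at least half of replicates each reaching 50%; inconclusive = half or more replicates reach 50% but mean below 50%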;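 also: 0% = complete ARNT plus TACC3 wells and 100% = ARNT alone without TACC3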
HIF activator = HIF pathway transcriptional activation; U2OS HRE-luciferase reporter, luminescence; normalized: DMSO 0%, desferrioxamine 100%; activation, % at 7.5 µM (by protocol); 300,000 tested, 0.32% active;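 active = mean activation of at least 10% of the iron chelator positive control signal, with at least half of replicates also reaching 10%; inconclusive = mean and replicate majority disagree about reaching 10%; inactive = mean and most replicates under 10%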
T cruzi inh = T. cruzi replication inhibition; T. cruzi beta-gal in NIH3T3, luminescence, 90 h; inhibition, % (no concentration beside the values); 300,000 tested, 1.4% active; AID 1885;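 active = mean inhibition across valid replicates above about 55%, limit read from the data; inconclusive = mean below that limit but half or more replicates reach it; inactive = mean below it, under half of replicates reach it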;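 also: signal also drops with host cell toxicity which is not excluded here; 0% = plate median of DMSO wells and 100% = zero luminescence signal; higher percent means less beta-gal luminescence so fewer parasites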
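Test system: β-gal T. cruzi (Tulahuen C4) inside NIH/3T3 cells / Quantity: 5,000 cells/well / Measured by: luminescence from GalScreen with 0.05% NP40, read after 60 min / Medium: DMEM plus 2% FBS / Measure: parasite load inhibition, % / Reagent: Tulahuen C4 trypomastigotes, 5000/well / Schedule: co-culture of at least 90 h after 3 h attachment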
AI-2 QS mod = modulates the Vibrio harveyi AI-2 quorum sensing system; Vibrio harveyi JMH597 AI-2 luminescence/OD600 ratio, 9 h; stronger effect = lower value; strain lacks LuxN and CqsS sensors; 0 = neutral-control median; 300,000 tested, 0.4% active; activity change, % at 7.5 µM; in the data active = activity change below about -75%, passing the limit was not always enough; inconclusive = no clear call, values can overlap the other calls;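 also: luminescence divided by OD600 gain over 9 h not by final OD600 alone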
Active calls of the source: *.

How did CC(C)OC(=O)N(C)C[C@@H]1OCc2cn(nn2)CCCC(=O)N([C@H](C)CO)C[C@@H]1C do in these assays?
ARNT TACC3 PPI: -4

How did Cc1ccc(CCN2CC(C(=O)NCCCN(C)Cc3ccccc3)CC2=O)cc1 (centres undefined) do in these assays?
ARNT TACC3 PPI: -3; HIF activator: 0; T cruzi inh: 63*; AI-2 QS mod: 24

How did CCc1ccc(OCCNC(=O)c2ccccc2SCc2ccc(F)cc2)cc1 do in these assays?
ARNT TACC3 PPI: -6; HIF activator: 0; T cruzi inh: 57*; AI-2 QS mod: 4

What do the screens show for `CCOC(=O)c1sc2ncnc(N3CCN(CC)CC3)c2c1C`?
ARNT TACC3 PPI: 5; HIF activator: 0; T cruzi inh: 77*; AI-2 QS mod: 14

How did CCN(CC)S(=O)(=O)c1cccc(C(=O)N/N=C/c2ccccc2OCC(=O)O)c1 do in these assays?
ARNT TACC3 PPI: 4; HIF activator: 0; T cruzi inh: -11; AI-2 QS mod: 30

What do the screens show for `c1csc(-c2csc3nc(CN4CCOCC4)nc(NCc4ccc5c(c4)OCO5)c23)c1`?
ARNT TACC3 PPI: 11; HIF activator: 0; T cruzi inh: 57*; AI-2 QS mod: 3

How did CCOC(=O)Cn1nc(-c2ccc(Cl)cc2)ccc1=O do in these assays?
ARNT TACC3 PPI: -8; HIF activator: 0; T cruzi inh: -4; AI-2 QS mod: 25

Results for CCCC#Cc1cnc2c(c1)C(=O)N([C@@H](C)CO)C[C@H](C)[C@H](CN(C)Cc1ccc3c(c1)OCO3)O2 ?
ARNT TACC3 PPI: -3

Results for Cc1sc(NC(=O)c2ccco2)c(CN2CCN(Cc3ccccc3)CC2)c1C ?
ARNT TACC3 PPI: 6; HIF activator: 0; T cruzi inh: 59*; AI-2 QS mod: 23

What do the screens show for `O=[N+]([O-])c1ccc(Cl)cc1C=NNc1ccccn1`?
ARNT TACC3 PPI: -3

Results for CCN(CC)c1ccc(/C=C(/C#N)c2nc3ccc(C)cc3[nH]2)c(OC(C)C)c1 ?
ARNT TACC3 PPI: 5; HIF activator: 0; T cruzi inh: 84*; AI-2 QS mod: 5

What do the screens show for `C/C(=N\NC(=O)c1cc(-c2cccc(OC(C)C)c2)nc2ccccc12)c1cccnc1`?
ARNT TACC3 PPI: 0; HIF activator: 0; T cruzi inh: 63*; AI-2 QS mod: 65

What do the screens show for `CCN(CC)CCN(C(=O)c1ccc2c(c1)OCCO2)c1nc2cc3c(cc2s1)OCO3`?
ARNT TACC3 PPI: 7; HIF activator: 3; T cruzi inh: 35; AI-2 QS mod: -2

How did O=C(O)c1ccc(N/N=C/c2cccc(C(F)(F)F)c2)cc1 do in these assays?
ARNT TACC3 PPI: 1; HIF activator: 4; T cruzi inh: 3; AI-2 QS mod: -93*

What do the screens show for `COc1cccc(-c2ccc3c(c2)[C@@H]2[C@@H](CCN2C(=O)c2ccc(F)cc2)[C@@H](CO)N3)c1`?
ARNT TACC3 PPI: -12

Results for COc1cc([N+](=O)[O-])cc(/C=N/NC(=O)Cn2nccc2C)c1O ?
ARNT TACC3 PPI: 71*; HIF activator: -1; T cruzi inh: 1; AI-2 QS mod: 1

How did Nc1ccc(N(c2ccccc2)c2ccc(N)cc2)cc1 do in these assays?
ARNT TACC3 PPI: 3; HIF activator: 0; T cruzi inh: 58*; AI-2 QS mod: -12

How did CC1(C)Cc2ccccc2C2=NNC(=O)C2=N1 do in these assays?
ARNT TACC3 PPI: 61*; HIF activator: -6; T cruzi inh: 50; AI-2 QS mod: 7

Results for COc1cc([N+](=O)[O-])cc(/C=N/NC(=O)Cn2nc(C)cc2C)c1O ?
ARNT TACC3 PPI: 63*; HIF activator: -1; T cruzi inh: -6; AI-2 QS mod: 75

Results for CO[C@@H]1CN(C)C(=O)c2ccc(NC(=O)C3CC3)cc2OC[C@H](C)N(Cc2ccncc2)C[C@@H]1C ?
ARNT TACC3 PPI: 0

Results for O=C(N/N=C/c1cc([N+](=O)[O-])ccc1O)C(O)(c1ccccc1)c1ccccc1 ?
ARNT TACC3 PPI: 49*; HIF activator: -19; T cruzi inh: 4; AI-2 QS mod: 53

Results for O=C(NN1C(=O)CSC1=S)C(=O)NN1C(=O)CSC1=S ?
ARNT TACC3 PPI: 59*; HIF activator: -1; T cruzi inh: 13; AI-2 QS mod: 11

How did O=C(N/N=C/c1c[nH]c2ccccc12)C1CC1c1ccccc1 (centres undefined) do in these assays?
ARNT TACC3 PPI: 10; HIF activator: -5; T cruzi inh: -1; AI-2 QS mod: -16

Results for Cc1[nH]n(-c2ccccc2)c(=O)c1C(C[N+](=O)[O-])c1ccc(Br)cc1 (centres undefined) ?
ARNT TACC3 PPI: 48*; HIF activator: 1; T cruzi inh: -6; AI-2 QS mod: 48

What do the screens show for `CS(=O)(=O)c1ccc2nc(NC(=O)CCS(=O)(=O)c3ccccc3)sc2c1`?
ARNT TACC3 PPI: 1; HIF activator: 0; T cruzi inh: -2; AI-2 QS mod: 16

How did CC(C)(C)NC(=O)CCN(/N=C/c1ccc([N+](=O)[O-])o1)C1=NS(=O)(=O)c2ccccc21 do in these assays?
ARNT TACC3 PPI: 79*

How did Cc1ccc(-n2nnnc2SCC(=O)c2cc(C)n(CC3CCCO3)c2C)cc1 (centres undefined) do in these assays?
ARNT TACC3 PPI: -6; HIF activator: 0; T cruzi inh: 58*; AI-2 QS mod: 30

What do the screens show for `Cc1ccc(C(CC(=O)O)C2CCOC(C)(C)C2)cc1` (centres undefined)?
ARNT TACC3 PPI: -7; HIF activator: 42*; T cruzi inh: -2; AI-2 QS mod: 5

Results for Nc1ccc(N=Nc2ccccc2)c2cccnc12 ?
ARNT TACC3 PPI: 13; HIF activator: -6; T cruzi inh: 28; AI-2 QS mod: 61

How did CCCc1cn(CC[C@@H]2CC[C@H](NC(=O)C3CCCCC3)[C@@H](CO)O2)nn1 do in these assays?
ARNT TACC3 PPI: 13

What do the screens show for `CC(C)CC#Cc1ccc([C@H]2[C@@H](CO)N3CCCCN(S(=O)(=O)Cc4ccccc4)C[C@H]23)cc1`?
ARNT TACC3 PPI: -4

What do the screens show for `CN(CC(O)CON=C1c2ccccc2-c2ccccc21)S(=O)(=O)c1ccc(Br)cc1` (centres undefined)?
ARNT TACC3 PPI: -4; HIF activator: -1; T cruzi inh: 44; AI-2 QS mod: 15

Results for COc1ccc(NC(=O)N(C)C[C@@H]2Oc3c(NC(=O)C4CC4)cccc3C(=O)N([C@@H](C)CO)C[C@@H]2C)cc1 ?
ARNT TACC3 PPI: -7

Results for COc1cc(O)c(/C=N/NC(=O)c2ccncc2)c(OC)c1[N+](=O)[O-] ?
ARNT TACC3 PPI: 65*; HIF activator: -1; T cruzi inh: -4; AI-2 QS mod: 16

How did O=[N+]([O-])c1ccc(S(=O)(=O)N2CCN(c3ccnc4cc(Cl)ccc34)CC2)cc1 do in these assays?
ARNT TACC3 PPI: -7; HIF activator: -1; T cruzi inh: 60*; AI-2 QS mod: 10
